According to ChEMBL document CHEMBL2093137, “WHO-TDR NTD Screening”:
In brackets after ≈: the same amount, converted by molar mass.

Key:
[1] = test system: Plasmodium falciparum K1; assay: WHO-TDR: Malaria; type: functional, organism-based, Homo sapiens; conditions: Erythrocyte
Procedure, shortened: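 Antiplasmodial potency, expressed as IC50, was measured in a whole-organism assay on intra-erythrocytic Plasmodium falciparum K1 in human red blood cells. The screened library held 10,000 diverse compounds from Life Chemicals.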

[2] = test system: Trypanosoma cruzi; assay: WHO-TDR: Chagas disease; type: functional, organism-based, Homo sapiens; conditions: MRC5
Procedure, shortened: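 A diverse library of 10,000 compounds from Life Chemicals, filtered for drug-likeness and reactive groups, was screened against intracellular amastigotes of Trypanosoma cruzi Tulahuen CL2 beta-galactosidase strain. The parasites were grown in MRC-5SV2 human lung fibroblast host cells, and a reference drug served as positive control under previously published standard procedures. Antiparasitic potency is given as IC50.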

[3] = test system: Leishmania infantum; assay: WHO-TDR: Leishmaniasis; type: functional, organism-based, Mus musculus; conditions: Macrophage
Procedure, shortened: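 Antiparasitic potency, reported as IC50, was measured against intracellular Leishmania infantum amastigotes. The parasite strain was MHOM/MA(BE)/67, and murine peritoneal macrophages served as host cells for the screen of a 10,000-compound diverse library from Life Chemicals.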

[4] = test system: Schistosoma mansoni; assay: WHO-TDR: Schistosomiasis; type: functional; parameters: concentration or dose not given beside the values
Procedure, shortened: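 Percent inhibition and IC50 describe activity against whole Schistosoma mansoni worms of the Puerto Rican strain, tested as larvae and/or adults. The compounds screened were a diverse set of 10,000 from Life Chemicals, filtered for drug-likeness and reactive groups. Testing followed previously published standard procedures, with a reference drug as positive control.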

[5] = test system: Trypanosoma brucei brucei; assay: WHO-TDR: Human African Trypanosomiasis (HAT); type: functional, organism-based; conditions: Squib-427
Procedure, shortened: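 Antiparasitic potency is reported as IC50. The screen covered 10,000 compounds from a diverse Life Chemicals library, filtered for drug-likeness and reactive groups, tested on whole bloodstream-form Trypanosoma brucei of the Squib 427 strain.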

[6] = test system: Onchocerca ochengi; assay: WHO-TDR: Onchocerciasis; type: functional; parameters: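 at 12.5 µM on microfilariae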
Procedure, shortened: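 Percent inhibition and IC50 describe activity against microfilariae of Onchocerca ochengi or Onchocerca lienalis, used as animal-pathogen substitutes for the human parasite. The compounds tested made up a 10,000-member diverse library from Life Chemicals.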

[7] = WHO-TDR: Cytotoxicity; type: toxicity, cell-based; conditions: human, MRC5 cells
[8] = test system: Brugia malayi; assay: WHO-TDR: Lymphatic Filariasis; type: functional; parameters: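 tested at 10 µM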
Procedure, shortened: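 The screening set was a 10,000-compound diverse library from Life Chemicals, filtered for drug-likeness and for reactive groups. It was run against Brugia malayi microfilariae as whole organisms, using previously published standard procedures. Reference drugs acted as positive controls, and activity is reported both as percent inhibition and as IC50.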

## COc1cc(C)ccc1S(=O)(=O)NCCCn1nc(-c2ccc(F)cc2)ccc1=O
[1]
  IC50: > 12.9 µg/mL
[2]
  IC50: > 12.9 µg/mL
[3]
  IC50: > 12.9 µg/mL
[4]
  % Inhibition: 0%
[5]
  IC50: > 12.9 µg/mL
[6]
  % Inhibition: 100%
[7]
  IC50: 10 µg/mL (≈ 23.2 µM)
[8]
  % Inhibition: 0%

## CCc1nnc(NS(=O)(=O)c2ccc(NC(=O)c3nc4ccccc4s3)cc2)s1
[1]
  IC50: > 13.4 µg/mL
[2]
  IC50: > 13.4 µg/mL
[3]
  IC50: > 13.4 µg/mL
[4]
  % Inhibition: 0%
[5]
  IC50: > 13.4 µg/mL
[6]
  % Inhibition: 100%
[7]
  IC50: > 13.4 µg/mL
[8]
  % Inhibition: 0%

## CS(=O)(=O)N1CCN(c2ccc(-c3ccccn3)nn2)CC1
[1]
  IC50: > 9.58 µg/mL
[2]
  IC50: 0.22 µg/mL (≈ 0.689 µM)
[3]
  IC50: > 9.58 µg/mL
[4]
  % Inhibition: 0%
[5]
  IC50: > 9.58 µg/mL
[6]
  % Inhibition: 0%
[7]
  IC50: > 9.58 µg/mL
[8]
  % Inhibition: 0%

## O=C(Nc1nc(-c2ccccn2)cs1)C1CCN(S(=O)(=O)c2ccc(Cl)cc2)CC1
[1]
  IC50: 12.7 µg/mL (≈ 27.5 µM)
[2]
  IC50: 4.3 µg/mL (≈ 9.28 µM)
[3]
  IC50: > 13.9 µg/mL
[4]
  % Inhibition: 0%
[5]
  IC50: 4.13 µg/mL (≈ 8.93 µM)
[6]
  % Inhibition: 100%
[7]
  IC50: > 13.9 µg/mL
[8]
  % Inhibition: 0%

## O=C(Cc1csc(SCc2ccncc2)n1)N1CCN(c2ccccc2)CC1
[1]
  IC50: > 12.3 µg/mL
[2]
  IC50: 4.2 µg/mL (≈ 10.2 µM)
[3]
  IC50: > 12.3 µg/mL
[5]
  IC50: > 12.3 µg/mL
[6]
  % Inhibition: 100%
[7]
  IC50: > 12.3 µg/mL
[8]
  % Inhibition: 0%

## Cc1noc(C)c1S(=O)(=O)Nc1cccc(-c2csc3nc(C)c(C)c(=O)n23)c1
[1]
  IC50: > 12.9 µg/mL
[2]
  IC50: > 12.9 µg/mL
[3]
  IC50: 0.418 µg/mL (≈ 0.971 µM)
[5]
  IC50: > 12.9 µg/mL
[6]
  % Inhibition: 0%
[7]
  IC50: > 12.9 µg/mL
[8]
  % Inhibition: 0%

## CC(=O)NCCNc1ccc(Nc2cc(C)ccn2)nn1
[1]
  IC50: 5.28 µg/mL (≈ 18.4 µM)
[2]
  IC50: > 8.59 µg/mL
[3]
  IC50: > 8.59 µg/mL
[5]
  IC50: > 8.59 µg/mL
[6]
  % Inhibition: 100%
[7]
  IC50: 6.36 µg/mL (≈ 22.2 µM)
[8]
  % Inhibition: 0%

## COc1cc(NCCNC(=O)C(C)C)nc(OC)n1
[1]
  IC50: > 8.05 µg/mL
[2]
  IC50: > 8.05 µg/mL
[3]
  IC50: 0.261 µg/mL (≈ 0.973 µM)
[5]
  IC50: > 8.05 µg/mL
[6]
  % Inhibition: 0%
[7]
  IC50: > 8.05 µg/mL
[8]
  % Inhibition: 0%

## COc1ccc(-c2cn3c(C(=O)Nc4cc(C)on4)csc3n2)cc1
[1]
  IC50: > 10.6 µg/mL
[2]
  IC50: > 10.6 µg/mL
[3]
  IC50: > 10.6 µg/mL
[5]
  IC50: > 10.6 µg/mL
[6]
  % Inhibition: 100%
[7]
  IC50: > 10.6 µg/mL
[8]
  % Inhibition: 0%

## COc1ccc(-c2cn3c(C(=O)Nc4ccccc4F)csc3n2)cc1
[1]
  IC50: > 11 µg/mL
[2]
  IC50: > 11 µg/mL
[3]
  IC50: > 11 µg/mL
[5]
  IC50: > 11 µg/mL
[6]
  % Inhibition: 100%
[7]
  IC50: > 11 µg/mL
[8]
  % Inhibition: 0%

## FC(F)(F)c1ccc(Nc2ncnc3[nH]ncc23)cc1
[1]
  IC50: > 8.38 µg/mL
[2]
  IC50: 2.72 µg/mL (≈ 9.73 µM)
[3]
  IC50: > 8.38 µg/mL
[5]
  IC50: 3.19 µg/mL (≈ 11.4 µM)
[6]
  % Inhibition: 100%
[7]
  IC50: > 8.38 µg/mL
[8]
  % Inhibition: 0%

## O=C(CCc1csc(NC(=O)c2cccs2)n1)Nc1nc2ccccc2s1
[1]
  IC50: > 12.4 µg/mL
[2]
  IC50: > 12.4 µg/mL
[3]
  IC50: 4.03 µg/mL (≈ 9.71 µM)
[5]
  IC50: > 12.4 µg/mL
[6]
  % Inhibition: 100%
[7]
  IC50: > 12.4 µg/mL
[8]
  % Inhibition: 0%

## Cc1nc2scc(-c3cccc(NC(=O)NC4CCCCC4)c3)n2c(=O)c1C
[1]
  IC50: > 11.9 µg/mL
[2]
  IC50: 3.54 µg/mL (≈ 8.93 µM)
[3]
  IC50: > 11.9 µg/mL
[5]
  IC50: 4.05 µg/mL (≈ 10.2 µM)
[6]
  % Inhibition: 100%
[7]
  IC50: > 11.9 µg/mL
[8]
  % Inhibition: 0%

## COc1ccccc1CNC(=O)CCc1csc(NC(=O)c2ccc(F)cc2)n1
[1]
  IC50: > 12.4 µg/mL
[2]
  IC50: > 12.4 µg/mL
[3]
  IC50: > 12.4 µg/mL
[5]
  IC50: > 12.4 µg/mL
[6]
  % Inhibition: 100%
[7]
  IC50: > 12.4 µg/mL
[8]
  % Inhibition: 0%

## CCOC(=O)N1CCC(NC(=O)CCc2csc(NC(=O)c3ccccc3)n2)CC1
[1]
  IC50: 10.6 µg/mL (≈ 24.6 µM)
[2]
  IC50: > 12.9 µg/mL
[3]
  IC50: > 12.9 µg/mL
[5]
  IC50: > 12.9 µg/mL
[6]
  % Inhibition: 100%
[7]
  IC50: 4.08 µg/mL (≈ 9.49 µM)
[8]
  % Inhibition: 0%

## Cc1nc2scc(-c3cccc(NS(C)(=O)=O)c3)n2c(=O)c1C
[1]
  IC50: > 10.5 µg/mL
[2]
  IC50: > 10.5 µg/mL
[3]
  IC50: > 10.5 µg/mL
[5]
  IC50: > 10.5 µg/mL
[6]
  % Inhibition: 100%
[7]
  IC50: > 10.5 µg/mL
[8]
  % Inhibition: 0%

## O=C(Cc1csc(Nc2ccc(F)cc2)n1)N1CCN(c2ncccn2)CC1
[1]
  IC50: > 12 µg/mL
[2]
  IC50: 5.13 µg/mL (≈ 12.9 µM)
[3]
  IC50: > 12 µg/mL
[5]
  IC50: > 12 µg/mL
[6]
  % Inhibition: 100%
[7]
  IC50: > 12 µg/mL
[8]
  % Inhibition: 20%

## CCSc1nnc(NC(=O)c2cc(=O)c(OCc3ccc(F)cc3)cn2C)s1
[1]
  IC50: > 12.6 µg/mL
[2]
  IC50: > 12.6 µg/mL
[3]
  IC50: > 12.6 µg/mL
[5]
  IC50: > 12.6 µg/mL
[6]
  % Inhibition: 100%
[7]
  IC50: > 12.6 µg/mL
[8]
  % Inhibition: 0%

## CCC(Sc1ccc(NC(=O)c2cccc(F)c2)nn1)C(=O)OC (centres undefined)
[1]
  IC50: > 10.5 µg/mL
[2]
  IC50: > 10.5 µg/mL
[3]
  IC50: > 10.5 µg/mL
[5]
  IC50: > 10.5 µg/mL
[6]
  % Inhibition: 100%
[7]
  IC50: 9.15 µg/mL (≈ 26.2 µM)
[8]
  % Inhibition: 0%

## O=C(CCc1csc(NC(=O)c2ccco2)n1)NCc1c(F)cccc1F
[1]
  IC50: > 11.7 µg/mL
[2]
  IC50: > 11.7 µg/mL
[3]
  IC50: > 11.7 µg/mL
[5]
  IC50: > 11.7 µg/mL
[6]
  % Inhibition: 100%
[7]
  IC50: > 11.7 µg/mL
[8]
  % Inhibition: 0%

## O=S(=O)(c1ccccc1)N1CCN(c2ccc(Nc3ccncc3)nn2)CC1
[1]
  IC50: > 11.9 µg/mL
[2]
  IC50: > 11.9 µg/mL
[3]
  IC50: 0.385 µg/mL (≈ 0.971 µM)
[5]
  IC50: > 11.9 µg/mL
[6]
  % Inhibition: 0%
[7]
  IC50: > 11.9 µg/mL
[8]
  % Inhibition: 0%

## Cc1cc(NS(=O)(=O)c2c(C)noc2C)n(C2CCS(=O)(=O)C2)n1 (centres undefined)
[1]
  IC50: > 11.2 µg/mL
[2]
  IC50: > 11.2 µg/mL
[3]
  IC50: > 11.2 µg/mL
[5]
  IC50: > 11.2 µg/mL
[6]
  % Inhibition: 100%
[7]
  IC50: > 11.2 µg/mL
[8]
  % Inhibition: 0%

## O=C(Cc1csc(Nc2cccc(Cl)c2)n1)N1CCN(C(=O)c2ccco2)CC1
[1]
  IC50: > 12.9 µg/mL
[2]
  IC50: 4.55 µg/mL (≈ 10.6 µM)
[3]
  IC50: 6.7 µg/mL (≈ 15.5 µM)
[5]
  IC50: 4.46 µg/mL (≈ 10.3 µM)
[6]
  % Inhibition: 100%
[7]
  IC50: 3.98 µg/mL (≈ 9.24 µM)
[8]
  % Inhibition: 20%

## O=C(Cc1csc(Nc2ccccc2)n1)NCCc1c[nH]c2ccccc12
[1]
  IC50: > 11.3 µg/mL
[2]
  IC50: > 11.3 µg/mL
[3]
  IC50: > 11.3 µg/mL
[5]
  IC50: > 11.3 µg/mL
[6]
  % Inhibition: 100%
[7]
  IC50: > 11.3 µg/mL
[8]
  % Inhibition: 20%

## COc1ccc(-c2cn3c(CCC(=O)Nc4ccccc4SC)csc3n2)cc1
[1]
  IC50: > 12.7 µg/mL
[2]
  IC50: 5.77 µg/mL (≈ 13.6 µM)
[3]
  IC50: > 12.7 µg/mL
[5]
  IC50: 4.22 µg/mL (≈ 9.95 µM)
[6]
  % Inhibition: 100%
[7]
  IC50: > 12.7 µg/mL
[8]
  % Inhibition: 20%
